The text below walks through data of paper PMC5497803 (Cancer Science, 2017).

The target of series [1] is T1, p110β (Homo sapiens, UniProt P42338). Description: PI3K isoform-specific cell-based assay, LPA-stimulated PC‐3 cells. To be noted: LPA 10 μM, 3 h drug; compared with Raji cells. Summed up: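 PC-3 cells stimulated with LPA (10 μM) for 10 min, then exposed to test compound for a further 3 h. Cell lysates western blotted for AKT phosphorylation.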
Series [2] relates to peripheral blood mononuclear cells. Description: Cytotoxicity against peripheral blood mononuclear cells. Format: cell-based. The conditions noted are these: 10 μM; data not shown.
Series [3] deals with T2, p110δ (Homo sapiens, UniProt O00329). Description: PI3K isoform-specific cell-based assay, anti‐IgM–stimulated Raji cells. The conditions noted are these: anti‐IgM 1 μg/mL 10 min, then 3 h drug.
For series [4], the system named is MV4;11 cells. Description: Apoptosis, Annexin V staining and cleaved caspases/PARP. To be noted: MV4;11 (and RS4;11), 48 h. Format: cell-based, human. Summed up:
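MV4;11 and RS4;11 cells exposed to test compound at several concentrations for 48 h. Whole-cell lysates were resolved by SDS-PAGE, blotted onto PVDF and probed for PARP and caspase-3, -8 and -9 cleavage, with ECL detection.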

The test system of series [5] is panel of other protein kinases. Description: SelectScreen kinase profiling, whole panel. In kind it is biochemical. To be noted: 1000 nM.
Series [6] has as its system phosphorylation of AKT or ERK in MM.1R cells. Description: Constitutive PI3K/AKT and ERK signaling in MM.1R cells. Format: cell-based. The conditions noted are these: low expression of p110δ; 1 μM, 3 h. Summed up: (§1)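 Cells in RPMI-1640/10% FBS treated with 1 μM test compound for 3 h, with no added stimulus. Whole-cell lysates separated by SDS-PAGE and transferred to PVDF. Probed for phospho-AKT (S473, T308), phospho-ERK1/2, phospho-S6 and phospho-P70S6K; ECL detection.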

In series [7] the test system is MV4;11 cells. Description: Cell cycle analysis by flow cytometry. In kind it is cell-based, human. To be noted: MV4;11, 24 h, 1 μM; control 63.3%. For orientation: Flow cytometry measures light scatter and fluorescence of single cells or particles in a stream.
Series [8] has as its target T1, p110β. Description: biochemical.
Series [9] relates to MV4;11 xenografts. Description: MV4. In kind it is in vivo, nude mice.
For series [10], the target named is T2, p110δ. Description: PI3K ELISA kinase assay, recombinant class I PI3K. Format: biochemical. For orientation: ELISA stands for enzyme-linked immunosorbent assay.
In series [11] the test system is p110δ‐negative MM.1R cell line. Description: Cell proliferation MTT assay. In kind it is cell-based. The conditions noted are these: 72 h. In a few lines: (§2)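 Cells kept in RPMI-1640 with 10% FBS at 37°C, 5% CO2. In 96-well plates, cells exposed in triplicate to a range of test compound concentrations for 72 h at 37°C. Viability read by MTT conversion to coloured product. IC50 by curve fitting; mean ± SEM of three independent experiments.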
For orientation: Tetrazolium assays rely on reduction of a dye to a coloured formazan, in cell work by metabolically active cells.

The subject of series [12] is MV4;11 cells. Description: Cell proliferation MTT assay. Format: cell-based. To be noted: Homo sapiens, MV4-11, 72 h, read-out: IC50 value, MV4;11. Summed up:
as §2

The test system of series [13] is phosphorylation of AKT and ERK in AML cells. Description: Constitutive PI3K/AKT and ERK signaling in AML cells. Format: cell-based, human. The conditions noted are these: Kasumi‐1 and EOL‐1 cells, 1 μM, 3 h. Summed up:
as §1

The target in series [14] is T3, p110α (Homo sapiens, UniProt P42336). Description: biochemical.
The conditions of series [15]: previous study ref 38; cited from earlier work.
Series [16] deals with p110γ (Mus musculus, UniProt Q9JHG7). Description: PI3K isoform-specific cell-based assay, C5a-stimulated RAW264.7 cells. To be noted: C5a 50 ng/mL, 3 h drug; compared with Raji cells.
For series [17], the system named is RS4;11 xenografts. Description: RS4. In kind it is in vivo, nude mice. Summed up: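 Female Balb/cA nude mice, 5–6 weeks old, inoculated subcutaneously with 5–9 × 10^6 MV4;11 or RS4;11 cells and randomised at 100–300 mm3. Dosed orally with 30 or 60 mg/kg daily for 21 days, or vehicle (vehicle n = 12, treated n = 6). Tumour volume taken as (length × width²)/2; body weight and toxicity signs recorded. Tumours collected 3 h after last dose for western blot.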

The target in series [18] is T3, p110α. Description: PI3K isoform-specific cell-based assay, SK‐BR‐3 cells. The conditions noted are these: 3 h. In a few lines:
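SK-BR-3 cells exposed to test compound for 3 h. Cell lysates western blotted with phospho-specific antibodies for AKT phosphorylation.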

The nature of series [19]: Pharmacokinetic study in MV4. In kind it is in vivo. To be noted: single oral dose 60 mg/kg, MV4;11 tumor‐bearing mice. Summed up: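 MV4;11 tumour-bearing nude mice given a single oral 60 mg/kg dose or vehicle. Plasma and tumours collected at times from 0.5 to 24 h. Drug levels in plasma and tissue measured by HPLC/tandem MS; tumour extracts western blotted for phospho-AKT and phospho-ERK.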

Structures are written as SMILES.

T2 sequence (O00329 whole entry, species assumed, canonical isoform): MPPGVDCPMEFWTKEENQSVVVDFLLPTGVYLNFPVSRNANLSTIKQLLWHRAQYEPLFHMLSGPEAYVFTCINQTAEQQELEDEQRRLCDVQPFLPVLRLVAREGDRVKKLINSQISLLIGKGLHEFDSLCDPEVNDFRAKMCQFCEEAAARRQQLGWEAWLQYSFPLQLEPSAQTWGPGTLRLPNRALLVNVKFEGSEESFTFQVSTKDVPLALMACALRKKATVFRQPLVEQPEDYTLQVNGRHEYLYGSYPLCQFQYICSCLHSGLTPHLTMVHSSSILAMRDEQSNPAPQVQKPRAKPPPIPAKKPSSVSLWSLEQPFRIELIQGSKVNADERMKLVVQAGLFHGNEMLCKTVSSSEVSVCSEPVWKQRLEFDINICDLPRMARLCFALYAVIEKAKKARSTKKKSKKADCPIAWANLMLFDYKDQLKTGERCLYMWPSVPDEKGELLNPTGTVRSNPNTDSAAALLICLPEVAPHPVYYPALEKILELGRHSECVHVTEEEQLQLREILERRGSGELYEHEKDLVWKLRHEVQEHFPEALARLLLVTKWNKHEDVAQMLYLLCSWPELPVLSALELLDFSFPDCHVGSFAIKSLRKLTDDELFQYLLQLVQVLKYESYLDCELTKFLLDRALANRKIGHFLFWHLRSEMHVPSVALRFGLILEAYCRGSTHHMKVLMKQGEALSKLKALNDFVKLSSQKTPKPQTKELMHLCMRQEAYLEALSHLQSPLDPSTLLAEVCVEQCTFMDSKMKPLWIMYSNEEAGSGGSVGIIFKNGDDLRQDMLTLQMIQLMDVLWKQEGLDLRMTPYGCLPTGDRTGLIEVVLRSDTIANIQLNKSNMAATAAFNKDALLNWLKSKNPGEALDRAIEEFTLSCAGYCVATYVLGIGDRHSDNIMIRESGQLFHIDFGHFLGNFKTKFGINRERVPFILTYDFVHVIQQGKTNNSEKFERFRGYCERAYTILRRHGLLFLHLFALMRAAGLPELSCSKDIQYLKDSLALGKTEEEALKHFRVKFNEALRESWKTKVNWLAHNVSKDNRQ
T2 sequence (P27986 whole entry partner, species assumed, canonical isoform): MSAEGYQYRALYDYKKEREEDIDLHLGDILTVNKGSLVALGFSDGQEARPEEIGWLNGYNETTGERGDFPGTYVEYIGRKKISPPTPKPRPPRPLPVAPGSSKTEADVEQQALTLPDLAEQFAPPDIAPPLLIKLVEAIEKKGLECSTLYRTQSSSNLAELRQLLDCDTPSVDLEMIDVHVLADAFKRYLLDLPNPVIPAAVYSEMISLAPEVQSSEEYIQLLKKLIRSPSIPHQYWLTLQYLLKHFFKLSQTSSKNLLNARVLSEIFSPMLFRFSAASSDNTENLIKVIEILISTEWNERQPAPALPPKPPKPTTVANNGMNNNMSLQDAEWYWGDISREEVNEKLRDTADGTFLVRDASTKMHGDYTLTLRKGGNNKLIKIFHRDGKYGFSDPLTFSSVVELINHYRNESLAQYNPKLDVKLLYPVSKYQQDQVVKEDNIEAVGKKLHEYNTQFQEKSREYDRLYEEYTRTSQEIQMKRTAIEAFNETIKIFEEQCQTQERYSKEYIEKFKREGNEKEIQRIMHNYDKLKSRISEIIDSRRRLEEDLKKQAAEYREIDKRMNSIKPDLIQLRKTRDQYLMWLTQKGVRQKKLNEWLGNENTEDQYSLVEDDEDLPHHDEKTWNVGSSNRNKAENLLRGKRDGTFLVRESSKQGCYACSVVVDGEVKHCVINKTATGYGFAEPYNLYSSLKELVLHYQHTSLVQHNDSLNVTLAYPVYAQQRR
T1 sequence (P42338 whole entry, species assumed, canonical isoform): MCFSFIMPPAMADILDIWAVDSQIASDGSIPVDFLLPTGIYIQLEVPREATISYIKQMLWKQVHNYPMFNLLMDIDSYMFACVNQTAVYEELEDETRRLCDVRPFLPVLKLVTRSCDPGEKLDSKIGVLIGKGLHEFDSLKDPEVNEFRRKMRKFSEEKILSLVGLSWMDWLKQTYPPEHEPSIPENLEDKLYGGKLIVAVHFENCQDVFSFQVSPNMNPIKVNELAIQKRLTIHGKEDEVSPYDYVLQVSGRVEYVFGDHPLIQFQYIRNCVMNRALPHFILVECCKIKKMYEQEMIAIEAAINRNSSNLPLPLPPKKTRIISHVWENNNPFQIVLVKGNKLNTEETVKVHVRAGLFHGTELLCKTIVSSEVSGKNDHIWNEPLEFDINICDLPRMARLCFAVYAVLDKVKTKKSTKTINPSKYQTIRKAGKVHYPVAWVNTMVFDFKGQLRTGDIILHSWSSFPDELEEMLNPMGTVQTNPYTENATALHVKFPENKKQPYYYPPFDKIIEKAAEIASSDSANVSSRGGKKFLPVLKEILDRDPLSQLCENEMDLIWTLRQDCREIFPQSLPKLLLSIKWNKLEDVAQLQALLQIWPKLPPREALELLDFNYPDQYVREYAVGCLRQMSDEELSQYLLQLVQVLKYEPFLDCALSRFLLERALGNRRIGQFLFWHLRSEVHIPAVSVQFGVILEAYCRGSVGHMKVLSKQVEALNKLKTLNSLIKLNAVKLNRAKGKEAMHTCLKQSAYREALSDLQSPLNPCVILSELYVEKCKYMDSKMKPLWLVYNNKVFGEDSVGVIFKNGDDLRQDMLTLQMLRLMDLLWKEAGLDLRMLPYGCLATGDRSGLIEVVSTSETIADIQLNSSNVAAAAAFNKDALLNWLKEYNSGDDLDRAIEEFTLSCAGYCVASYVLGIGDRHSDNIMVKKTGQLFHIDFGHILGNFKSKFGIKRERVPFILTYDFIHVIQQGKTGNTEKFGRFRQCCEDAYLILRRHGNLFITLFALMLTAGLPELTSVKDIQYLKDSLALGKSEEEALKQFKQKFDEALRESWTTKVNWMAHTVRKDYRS
T1 sequence (P27986 whole entry partner, species assumed, canonical isoform): as the sequence (P27986 whole entry partner, species assumed, canonical isoform) above
T3 sequence (P42336 whole entry, species assumed): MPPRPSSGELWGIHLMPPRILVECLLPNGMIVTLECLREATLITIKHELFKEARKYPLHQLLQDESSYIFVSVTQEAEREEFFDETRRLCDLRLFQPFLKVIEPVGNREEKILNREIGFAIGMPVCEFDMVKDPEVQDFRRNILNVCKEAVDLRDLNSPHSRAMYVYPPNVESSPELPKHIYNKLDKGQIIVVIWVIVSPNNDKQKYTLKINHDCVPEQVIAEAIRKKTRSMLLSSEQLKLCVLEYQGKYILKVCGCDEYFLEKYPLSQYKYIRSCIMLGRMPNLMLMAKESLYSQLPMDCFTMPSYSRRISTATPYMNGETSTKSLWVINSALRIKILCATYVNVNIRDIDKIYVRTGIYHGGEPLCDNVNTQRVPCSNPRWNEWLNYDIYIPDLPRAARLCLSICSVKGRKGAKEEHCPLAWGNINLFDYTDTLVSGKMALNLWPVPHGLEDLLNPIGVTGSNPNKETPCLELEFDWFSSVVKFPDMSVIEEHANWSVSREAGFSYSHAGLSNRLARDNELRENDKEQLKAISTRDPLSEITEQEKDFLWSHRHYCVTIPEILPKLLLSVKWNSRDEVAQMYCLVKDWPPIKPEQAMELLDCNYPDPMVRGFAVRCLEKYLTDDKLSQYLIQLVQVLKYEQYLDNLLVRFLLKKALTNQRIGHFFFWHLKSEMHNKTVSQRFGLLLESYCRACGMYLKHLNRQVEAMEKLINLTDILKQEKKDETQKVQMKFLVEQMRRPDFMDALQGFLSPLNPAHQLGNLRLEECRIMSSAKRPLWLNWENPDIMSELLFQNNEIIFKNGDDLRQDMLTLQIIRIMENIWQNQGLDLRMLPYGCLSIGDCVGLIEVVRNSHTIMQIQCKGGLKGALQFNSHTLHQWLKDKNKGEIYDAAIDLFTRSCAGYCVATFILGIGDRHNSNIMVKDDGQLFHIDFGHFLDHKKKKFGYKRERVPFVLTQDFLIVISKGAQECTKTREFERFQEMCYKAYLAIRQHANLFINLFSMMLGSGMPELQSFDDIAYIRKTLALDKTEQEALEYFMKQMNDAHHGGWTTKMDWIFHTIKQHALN
T3 sequence (P27986 whole entry partner, species assumed): as the sequence (P27986 whole entry partner, species assumed, canonical isoform) above
Sequence of p110γ (Q9JHG7 whole entry, canonical isoform): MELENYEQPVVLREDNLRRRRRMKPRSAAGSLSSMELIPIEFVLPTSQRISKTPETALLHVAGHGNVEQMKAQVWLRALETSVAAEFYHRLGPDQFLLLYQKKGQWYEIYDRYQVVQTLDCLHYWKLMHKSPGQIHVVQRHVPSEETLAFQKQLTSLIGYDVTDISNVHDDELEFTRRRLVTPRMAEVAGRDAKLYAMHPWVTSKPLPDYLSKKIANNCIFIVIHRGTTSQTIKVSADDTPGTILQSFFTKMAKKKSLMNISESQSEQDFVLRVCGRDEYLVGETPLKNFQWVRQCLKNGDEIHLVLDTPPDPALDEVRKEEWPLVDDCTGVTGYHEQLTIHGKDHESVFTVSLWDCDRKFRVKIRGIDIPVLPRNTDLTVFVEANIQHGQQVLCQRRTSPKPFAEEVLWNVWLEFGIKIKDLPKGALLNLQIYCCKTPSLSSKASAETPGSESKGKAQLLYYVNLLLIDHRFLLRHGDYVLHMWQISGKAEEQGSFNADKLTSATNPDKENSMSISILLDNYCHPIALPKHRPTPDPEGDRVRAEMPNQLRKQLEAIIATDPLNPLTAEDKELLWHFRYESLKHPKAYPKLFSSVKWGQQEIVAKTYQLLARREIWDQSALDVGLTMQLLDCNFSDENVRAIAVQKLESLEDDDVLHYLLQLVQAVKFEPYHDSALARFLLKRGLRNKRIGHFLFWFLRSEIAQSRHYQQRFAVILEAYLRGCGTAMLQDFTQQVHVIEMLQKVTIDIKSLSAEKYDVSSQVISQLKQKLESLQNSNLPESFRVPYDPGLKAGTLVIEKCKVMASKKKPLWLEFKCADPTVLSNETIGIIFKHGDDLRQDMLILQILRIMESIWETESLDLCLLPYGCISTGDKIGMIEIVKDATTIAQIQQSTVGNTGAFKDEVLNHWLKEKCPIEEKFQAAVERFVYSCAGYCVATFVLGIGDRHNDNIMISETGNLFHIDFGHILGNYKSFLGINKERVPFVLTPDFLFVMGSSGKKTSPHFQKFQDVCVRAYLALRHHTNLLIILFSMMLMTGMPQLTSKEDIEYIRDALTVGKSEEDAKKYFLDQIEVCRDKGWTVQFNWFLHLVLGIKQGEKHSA

Turning to `c1cnc2ccc(Nc3nc(NC4CC4)c4nc[nH]c4n3)cc2c1` [Puquitinib], in series [1], the “LPA‐stimulated phosphorylation of AKT in PC‐3 cells” value is “much weaker”. Moreover, in series [2], the “Cytotoxicity against peripheral blood mononuclear cells” value is reported as “no cytotoxicity”. Moreover, the “Phosphorylation of AKT, S6 and ERK in anti‐IgM–stimulated Raji cells” value in series [3] was “concentration‐dependent decrease”. The Apoptosis induction entry in series [4] is “increased in a dose‐dependent manner”. Also, the “Inhibitory activity against a panel of other protein kinases” value in series [5] was “little or no inhibitory activity”. The “Phosphorylation of AKT or ERK in MM.1R cells” value in series [6] was “did not affect”. In series [7], the G1 phase cells was 83.0%. In addition, the IC50 is 959 ± 367 nM in series [8], 3.3 ± 0.6 nM in [10], 100 nM in series [12] and 993 ± 320 nM in series [14]. The “Levels of pAKT and pERK in tumor tissues” value in [9] (MV4;11 and RS4;11 tumor models, 3 h after last dose) is reported as “significantly decreased”. For the same compound, the “Tolerability (body weight loss, signs of toxicity)” value in series [9] (MV4;11 and RS4;11 xenograft studies, all groups) was “well tolerated”. Moreover, in series [9] (MV4;11 xenograft, single oral 60 mg/kg, 0.5 to 24 h), the “Phosphorylation of AKT and ERK in tumor tissue after a single dose” value is given as “inhibited in a time‐dependent manner”. The Tumor growth inhibition in series [9] (MV4;11 xenografts, 30 mg/kg oral daily for 21 days, final treatment day) was 72%; in series [9] (MV4;11 xenografts, 60 mg/kg oral daily for 21 days, final treatment day), 103%; in [17] (30 mg/kg oral daily for 21 days), 50%; in [17] (60 mg/kg oral daily for 21 days), 69%. Further, the Complete tumor regression entry in [9] (MV4;11 xenografts, 60 mg/kg oral daily) was “three of six”. Further, in series [9] (MV4;11 xenografts, 30 mg/kg puquitinib combined with 2 mg/kg daunorubicin, P < 0.01), the “Antitumor efficacy of combination versus single agents” value is “significantly superior”. Moreover, the Tolerability of combination result in series [9] (MV4;11 xenografts, puquitinib with daunorubicin or cytarabine) is reported as “generally well tolerated”. For the same compound, the “Cytotoxicity in p110δ‐negative MM.1R cell line” value in series [11] is “minimal cytotoxicity”. In addition, the “Phosphorylation of AKT and ERK in p110δ‐positive AML cells” value in series [13] is “significantly inhibited”. Further, the Hyperglycemia result in series [15] was “no puquitinib‐related hyperglycemia”. In series [16], the “C5a‐stimulated phosphorylation of AKT in RAW 264.7 cells” value is recorded as “much weaker”. For the same compound, the “p110α/AKT phosphorylation in SK‐BR‐3 cells” value in series [18] is given as “No obvious inhibitory activity”. Besides, the “Appearance in plasma and tumor tissue” value in series [19] is “appeared rapidly”.
Regarding `CC[C@H](Nc1ncnc2[nH]cnc12)c1nc2cccc(F)c2c(=O)n1-c1ccccc1` [CAL‐101, Idelalisib, reference compound], the “Phosphorylation of AKT, S6 and ERK in anti‐IgM–stimulated Raji cells” value in [3] was “concentration‐dependent decrease”. For the same compound, the Apoptosis induction entry in series [4] is “weaker induction of apoptosis”. In series [7], this compound yielded a G1 phase cells of 70.7%. The Tumor growth inhibition in series [9] (MV4;11 xenografts, 90 mg/kg oral daily) turned out to be 50%; in series [9] (MV4;11 xenografts, 180 mg/kg oral daily), 61%. In series [12], the half-maximal inhibitory concentration (IC50) was 2400 nM. For the same compound, in series [13], the “Phosphorylation of AKT and ERK in p110δ‐positive AML cells” value is “preferentially inhibited phosphorylation of AKT relative to ERK”.

By IC50 is commonly meant the concentration that gives 50% inhibition.
